Values after ≈ are worked out from the molar mass of the structure shown.
What was measured:
Format in all cases: functional
Settings in all cases: time 7 day
[1] = system: Mycobacterium tuberculosis; assay: Antitubercular activity against FQ resistant Mycobacterium tuberculosis H37Rv harboring gyrA Gly-88-Cys mutant measured after 7 days by resazurin microtiter assay
How it was run: (§1)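 Resazurin microtiter assay with two-fold drug dilutions in complete 7H9 broth. Exponential-phase cells are diluted to a final OD600 of 0.005 in 7H9 without Tween. Incubation is 7 days at 37°C, then 0.01% resazurin is added and plates are held 24 h more. MIC is the lowest concentration preventing the blue-to-pink change. Each MIC is determined three times in duplicate experiments.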

[2] = system: Mycobacterium tuberculosis; assay: Antitubercular activity against FQ resistant Mycobacterium tuberculosis H37Rv harboring gyrA Asp-94-Gly/gyrB Asp-500-Asn mutant measured after 7 days by resazurin microtiter assay; how it was run: as §1
[3] = system: Mycobacterium tuberculosis; assay: Antitubercular activity against FQ resistant Mycobacterium tuberculosis H37Rv harboring gyrA Ala-90-Val mutant measured after 7 days by resazurin microtiter assay; how it was run: as §1
[4] = system: Mycobacterium tuberculosis; assay: Antitubercular activity against FQ resistant Mycobacterium tuberculosis H37Rv harboring gyrA Ala-90-Val/gyrB Glu-540-Val mutant measured after 7 days by resazurin microtiter assay; how it was run: as §1
[5] = system: Mycobacterium tuberculosis; assay: Antitubercular activity against FQ resistant Mycobacterium tuberculosis H37Rv harboring gyrA Ser-91-Pro mutant measured after 7 days by resazurin microtiter assay; how it was run: as §1
[6] = system: Mycobacterium tuberculosis; assay: Antitubercular activity against FQ resistant Mycobacterium tuberculosis H37Rv harboring gyrA Asp-94-Gly mutant measured after 7 days by resazurin microtiter assay; how it was run: as §1

Row | SMILES | MIC90 [1] [µM] | MIC90 [2] [µM] | MIC90 [3] [µM] | MIC90 [4] [µM] | MIC90 [5] [µM] | MIC90 [6] [µM]
1 | Cn1cc(C(=O)O)c(=O)c2cc([N+](=O)[O-])c3cccnc3c21 | 2.64 (≈ 0.79 µg/mL) | 5.28 (≈ 1.58 µg/mL) | 5.28 (≈ 1.58 µg/mL) | 5.28 (≈ 1.58 µg/mL) | 5.28 (≈ 1.58 µg/mL) | 2.64 (≈ 0.79 µg/mL)
2 | CCOC(=O)c1cn(C)c2c(cc([N+](=O)[O-])c3cccnc32)c1=O | >50 | >50 | >50 | >50 | >50 | 1.21 (≈ 0.396 µg/mL)
3 | CCn1cc(C(=O)O)c(=O)c2cc([N+](=O)[O-])c3cccnc3c21 | 11.68 (≈ 3.66 µg/mL) | 5.84 (≈ 1.83 µg/mL) | 11.68 (≈ 3.66 µg/mL) | 11.68 (≈ 3.66 µg/mL) | 11.68 (≈ 3.66 µg/mL) | 2.99 (≈ 0.937 µg/mL)
4 | CCOC(=O)c1cn(CC)c2c(cc([N+](=O)[O-])c3cccnc32)c1=O | >50 | >50 | >50 | >50 | >50 | 4.99 (≈ 1.7 µg/mL)
5 | COc1c(N2C[C@@H]3CCCN[C@@H]3C2)c(F)cc2c(=O)c(C(=O)O)cn(C3CC3)c12 [MOXIFLOXACIN] | 6.16 (≈ 2.47 µg/mL) | 6.16 (≈ 2.47 µg/mL) | 3.08 (≈ 1.24 µg/mL) | 6.16 (≈ 2.47 µg/mL) | 6.16 (≈ 2.47 µg/mL) | 3.08 (≈ 1.24 µg/mL)
6 | CCn1cc(C(=O)O)c(=O)c2ccc(C)nc21 [NALIDIXIC ACID] | >50 | >50 | >50 | >50 | >50 | >50
7 | CC1COc2c(N3CCN(C)CC3)c(F)cc3c(=O)c(C(=O)O)cn1c23 (configuration not stated) [OFLOXACIN] | 27.6 (≈ 9.97 µg/mL) | 27.6 (≈ 9.97 µg/mL) | 13.8 (≈ 4.99 µg/mL) | 27.6 (≈ 9.97 µg/mL) | 27.6 (≈ 9.97 µg/mL) | 13.8 (≈ 4.99 µg/mL)
